# Laboratory results from ChEMBL document CHEMBL3822380, “Simple avarone mimetics as selective agents against multidrug resistant cancer cells” (Eur J Med Chem, 2016).
# Calls of active or inactive are those of the source.
# Experiments:
# NCI-H460 [1] = experiment: Induction of apoptosis in multidrug resistant human NCI-H460 cells assessed as late apoptotic/necrotic cells at 25 uM after 72 hrs by annexin-V/propidium iodide staining-based flow cytometric analysis (reference value: 1%); type: functional
# NCI-H460 [2] = experiment: Induction of apoptosis in human NCI-H460 cells assessed as early apoptotic cells at 25 uM after 72 hrs by annexin-V/propidium iodide staining-based flow cytometric analysis (reference value: 0.3%); type: functional
# NCI-H460 [3] = experiment: Cytotoxicity against human NCI-H460 cells after 72 hrs by MTT assay; type: functional, cell-based; details: NCI-H460, 72 h
# Outline: (§1)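 Seeding in 96-well plates at 1000 (NCI-H460), 2000 (NCI-H460/R) or 4000 (HaCaT) cells/well, treated after 24 h for 72 h. MTT at 0.4 mg/mL final, 4 h at 37 °C. Formazan dissolved in DMSO, absorbance read at 540 nm. Inhibition % = (1 − A treated/A untreated)×100. IC30 and IC50 obtained by linear regression.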
# HaCaT [4] = experiment: Induction of apoptosis in human HaCaT cells assessed as early apoptotic cells at 25 uM after 72 hrs by annexin-V/propidium iodide staining-based flow cytometric analysis (reference value: 0.2%); type: cell-based
# HaCaT [5] = experiment: Induction of apoptosis in human HaCaT cells assessed as dead cells at 25 uM after 72 hrs by annexin-V/propidium iodide staining-based flow cytometric analysis (reference value: 2.8%); type: cell-based
# [6] = Selectivity ratio of IC30/IC50 for human HaCaT cells to IC30/IC50 for human NCI-H460 cells; type: ADME, cell-based; details: HaCaT cells versus NCI-H460 cells
# Outline: (§2)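 Fold threshold of 1.5 used to call selectivity to cancer cells, resistance, or selectivity to MDR cells.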
# NCI-H460 [7] = experiment: Induction of superoxide anion generation in multidrug resistant human NCI-H460 cells at 25 uM after 72 hrs by DHE staining-based flow cytometric analysis relative to control; type: functional, cell-based
# Outline: (§3)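 Seeded as for cell death (50,000 or 100,000 cells/well), treated 72 h at 25 µM, with CDDP 5 µM as control. Adherent cells trypsinized and loaded with 1 µM DHE for 30 min at 37 °C in the dark, then washed twice in PBS. Flow cytometry at ex 488/em 585 nm (FL2-H). Mean fluorescence intensity corrected for autofluorescence and compared with untreated control.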
# NCI-H460 [8] = experiment: Induction of apoptosis in multidrug resistant human NCI-H460 cells assessed as early apoptotic cells at 25 uM after 72 hrs by annexin-V/propidium iodide staining-based flow cytometric analysis (reference value: 1.1%); type: functional
# HaCaT [9] = experiment: Induction of apoptosis in human HaCaT cells assessed as late apoptotic/necrotic cells at 25 uM after 72 hrs by annexin-V/propidium iodide staining-based flow cytometric analysis (reference value: 0.2%); type: cell-based
# NCI-H460 [10] = experiment: Induction of apoptosis in human NCI-H460 cells assessed as live cells at 25 uM after 72 hrs by annexin-V/propidium iodide staining-based flow cytometric analysis (reference value: 98.3%); type: functional
# NCI-H460 [11] = experiment: Induction of superoxide anion generation in human NCI-H460 cells at 25 uM after 72 hrs by DHE staining-based flow cytometric analysis relative to control; type: functional, cell-based; outline: as §3
# NCI-H460 [12] = experiment: Induction of apoptosis in human NCI-H460 cells assessed as late apoptotic/necrotic cells at 25 uM after 72 hrs by annexin-V/propidium iodide staining-based flow cytometric analysis (reference value: 0.2%); type: functional
# NCI-H460 [13] = experiment: Induction of apoptosis in multidrug resistant human NCI-H460 cells assessed as dead cells at 25 uM after 72 hrs by annexin-V/propidium iodide staining-based flow cytometric analysis (reference value: 1.5%); type: functional
# [14] = Selectivity ratio of IC30/IC50 for human HaCaT cells to IC30/IC50 for multidrug resistant human NCI-H460 cells; type: ADME, cell-based; details: HaCaT cells versus multidrug resistant NCI-H460 cells; outline: as §2
# NCI-H460 [15] = experiment: Cytotoxicity against multidrug resistant human NCI-H460 cells after 72 hrs by MTT assay; type: functional, cell-based; details: NCI-H460, 72 h; outline: as §1
# NCI-H460 [16] = experiment: Induction of apoptosis in multidrug resistant human NCI-H460 cells assessed as live cells at 25 uM after 72 hrs by annexin-V/propidium iodide staining-based flow cytometric analysis (reference value: 96.4%); type: functional
# HaCaT [17] = experiment: Cytotoxicity against human HaCaT cells after 72 hrs by MTT assay; type: cell-based; details: for IC50: Homo sapiens, HaCaT; for IC30: human, hacat; outline: as §1
# NCI-H460 [18] = experiment: Induction of apoptosis in human NCI-H460 cells assessed as dead cells at 25 uM after 72 hrs by annexin-V/propidium iodide staining-based flow cytometric analysis (reference value: 1.2%); type: functional
# [19] = Induction of apoptosis in human HaCaT cells assessed as live cells at 25 uM after 72 hrs by annexin-V/propidium iodide staining-based flow cytometric analysis (reference value: 96.8%); type: cell-based; details: read-out: Activity
# Pseudomonas aeruginosa = experiment: Antibacterial activity against Pseudomonas aeruginosa ATCC 9027 by broth microdilution method; type: functional
# Outline: (§4)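 Broth microdilution per NCCLS. Compounds dissolved in DMSO as 10 mg/mL stock, diluted in Mueller Hinton broth (bacteria) or Sabouraud dextrose broth (fungi). Amikacin served as the positive control for bacteria and nystatin for fungi.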
# Aspergillus brasiliensis = experiment: Antifungal activity against Aspergillus brasiliensis ATCC 16404 by broth microdilution method; type: functional; outline: as §4
# Micrococcus luteus [20] = experiment: Antibacterial activity against Micrococcus luteus ATCC 4698 by broth microdilution method; type: functional; details: NCTC 2665; outline: as §4
# Micrococcus luteus [21] = experiment: Antibacterial activity against Micrococcus luteus ATCC 10240 by broth microdilution method; type: functional; outline: as §4
# Saccharomyces cerevisiae = experiment: Antifungal activity against Saccharomyces cerevisiae ATCC 9763 by broth microdilution method; type: functional; outline: as §4
# NCI-H460 [22] = experiment: Selectivity ratio of IC30/IC50 for human NCI-H460 cells to IC30/IC50 for multidrug resistant human NCI-H460 cells; type: functional; outline: as §2
# Candida albicans = experiment: Antifungal activity against Candida albicans ATCC 10231 by broth microdilution method; type: functional; outline: as §4
# Salmonella enteritidis = experiment: Antibacterial activity against Salmonella enterica subsp. enterica serovar Enteritidis ATCC 13076 by broth microdilution method; type: functional; outline: as §4
# Clostridium sporogenes = experiment: Antibacterial activity against Clostridium sporogenes ATCC 19404 by broth microdilution method; type: functional; outline: as §4
# Staphylococcus aureus = experiment: Antibacterial activity against Staphylococcus aureus ATCC 6538 by broth microdilution method; type: functional; outline: as §4
# Escherichia coli = experiment: Antibacterial activity against Escherichia coli ATCC 25922 by broth microdilution method; type: functional; outline: as §4
# Bacillus spizizenii = experiment: Antibacterial activity against Bacillus subtilis ATCC 6633 by broth microdilution method; type: functional; outline: as §4
smiles,measurement,setting,value
CC1=CCC[C@H]2[C@](C)(CC3=CC(=O)C=CC3=O)[C@@H](C)CC[C@]12C [AVARONE],Activity,NCI-H460 [1],22.7%
same,Activity,NCI-H460 [2],3.4%
same,IC30,NCI-H460 [3],36 µM
same,IC50,NCI-H460 [3],84 µM
same,Activity,HaCaT [4],2.5%
same,Activity,HaCaT [5],9.1%
same,selectivity ratio,[6],≤ 1.5
same,Activity,NCI-H460 [7],Active
same,Activity,NCI-H460 [8],2.6%
same,Activity,HaCaT [9],10.1%
same,Activity,NCI-H460 [10],74%
same,Activity,NCI-H460 [11],Active
same,Activity,NCI-H460 [12],16.3%
same,Activity,NCI-H460 [13],8.9%
same,selectivity ratio,[14],≤ 1.5
same,IC30,NCI-H460 [15],10 µM
same,IC50,NCI-H460 [15],24 µM
same,Activity,NCI-H460 [16],65.8%
same,IC50,HaCaT [17],37 µM
same,IC30,HaCaT [17],16 µM
same,Activity,NCI-H460 [18],6.3%
same,"viability at 72 h, 25 µM",[19],78.3%
CC(C)(C)C1=CC(=O)C=C(NCc2ccccc2)C1=O,MIC,Pseudomonas aeruginosa,2320 µM
same,MIC,Aspergillus brasiliensis,2320 µM
same,IC30,NCI-H460 [3],5 µM
same,IC50,NCI-H460 [3],14 µM
same,MIC,Micrococcus luteus [20],4650 µM
same,MIC,Micrococcus luteus [21],9 µM
same,selectivity ratio,[6],≤ 1.5
same,MIC,Saccharomyces cerevisiae,2320 µM
same,selectivity ratio,NCI-H460 [22],<=1.5
same,MIC,Candida albicans,2320 µM
same,selectivity ratio,[14],≤ 1.5
same,IC30,NCI-H460 [15],3 µM
same,IC50,NCI-H460 [15],10 µM
same,MIC,Salmonella enteritidis,4650 µM
same,IC50,HaCaT [17],21 µM
same,IC30,HaCaT [17],12 µM
same,MIC,Clostridium sporogenes,2320 µM
same,MIC,Staphylococcus aureus,9 µM
same,MIC,Escherichia coli,9 µM
same,MIC,Bacillus spizizenii,2320 µM
